Data from ChEMBL document CHEMBL1131073, “Structure-activity study of the nociceptin(1-13)-NH2 N-terminal tetrapeptide and discovery of a nociceptin receptor antagonist” (J Med Chem, 1998).
Calls of active or inactive are those of the source. The calls are words filed in the database; no cut-off is given here. Numbered stars: 1 amine (or outer) side, 2 acyl side, 3 side chain; on linkers, the order of the positions; unused ones are H or OH. Square brackets hold non-standard residues; d marks the D form. Peptide text beside a SMILES is read from it. X1 = N[C@@H](Cc1ccccc1)CN(CC(=O)[*:2])[*:1]; Ava = NCCCCC(=O)O; GABA = NCCCC(=O)O; βAla = NCCC(=O)O

What was measured:
Assay type in all cases: functional
Mus musculus [1] = species on record: Mus musculus; assay: The maximal effect induced by an agonist expressed as percent inhibition of electrically induced twitches.
Outline: (§1)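 Vas deferens from Swiss male mice (25–30 g), prepared per Hughes, in Mg2+-free Krebs (95% O2/5% CO2, pH 7.4) at 33 °C, 0.3 g resting tension. Field stimulation via platinum ring electrodes: supramaximal 1-ms pulses, 0.1 Hz. Isotonic twitch recording. After ~2 h equilibration, cumulative concentration–response curves in 0.5 log steps. Mean ± SEM of at least four experiments; pEC50 with 95% confidence limits.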

Mus musculus [2] = species on record: Mus musculus; assay: Agonist effect in the electrically stimulated mouse vas deferens.;I = Inactive at 10 uM; outline: as §1
Mus musculus [3] = species on record: Mus musculus; assay: Antagonist effect in the electrically stimulated mouse vas deferens;I = Inactive at 10 uM
Mus musculus [4] = species on record: Mus musculus; assay: The maximal effect induced by an agonist expressed as percent inhibition of electrically induced twitches;I = Inactive at 10 uM; outline: as §1
Mus musculus [5] = species on record: Mus musculus; assay: The maximal effect induced by an agonist expressed as percent inhibition of electrically induced twitches; outline: as §1
Mus musculus [6] = species on record: Mus musculus; assay: Antagonist effect in the electrically stimulated mouse vas deferens; Inactive at 10 uM
Mus musculus [7] = species on record: Mus musculus; assay: Agonist effect in the electrically stimulated mouse vas deferens. (CL95%); outline: as §1
Mus musculus [8] = species on record: Mus musculus; assay: Agonist effect in the electrically stimulated mouse vas deferens. (CL95%); Inactive at 10 uM; outline: as §1
Mus musculus [9] = species on record: Mus musculus; assay: The maximal effect induced by an agonist expressed as percent inhibition of electrically induced twitches; Inactive at 10 uM; outline: as §1
Mus musculus [10] = species on record: Mus musculus; assay: Antagonist effect in the electrically stimulated mouse vas deferens; details: read-out: pA2 (converted)

`C[C@H](NC(=O)CNC(=O)[C@@H](NC(=O)[C@H](Cc1ccccc1)NC(=O)CNC(=O)CNC(=O)[C@@H](N)Cc1ccccc1)[C@@H](C)O)C(=O)N[C@@H](CCCNC(=N)N)C(=O)N[C@@H](CCCCN)C(=O)N[C@@H](CO)C(=O)N[C@@H](C)C(=O)N[C@@H](CCCNC(=N)N)C(=O)N[C@@H](CCCCN)C(N)=O` showed an Emax (Mus musculus [1]) of -84.
For `C[C@H](NC(=O)CNC(=O)[C@@H](NC(=O)[C@H](Cc1ccccc1)NC(=O)CNC(=O)[C@@H](Cc1ccccc1)NC(=O)[C@@H](N)Cc1ccccc1)[C@@H](C)O)C(=O)N[C@@H](CCCN=C(N)N)C(=O)N[C@@H](CCCCN)C(=O)N[C@@H](CO)C(=O)N[C@@H](C)C(=O)N[C@@H](CCCN=C(N)N)C(=O)N[C@@H](CCCCN)C(N)=O`, the “Log EC50” value (Mus musculus [2]) was “inactive”, the pA2 (Mus musculus [3]) was “inactive” and the Emax (Mus musculus [4]) was “inactive”.
`C[C@H](NC(=O)CNC(=O)[C@@H](NC(=O)[C@H](Cc1ccccc1)NC(=O)CNC(=O)[C@H](Cc1ccccc1)NC(=O)[C@@H](N)Cc1ccccc1)[C@@H](C)O)C(=O)N[C@@H](CCCN=C(N)N)C(=O)N[C@@H](CCCCN)C(=O)N[C@@H](CO)C(=O)N[C@@H](C)C(=O)N[C@@H](CCCN=C(N)N)C(=O)N[C@@H](CCCCN)C(N)=O` was tested, and the “Log EC50” value (Mus musculus [2]) was “inactive”, the pA2 (Mus musculus [3]) was “inactive” and the Emax (Mus musculus [4]) was “inactive”.
With `C[C@H](NC(=O)CNC(=O)[C@@H](NC(=O)[C@H](Cc1ccccc1)NC(=O)[C@@H](Cc1ccccc1)NC(=O)CNC(=O)[C@@H](N)Cc1ccccc1)[C@@H](C)O)C(=O)N[C@@H](CCCN=C(N)N)C(=O)N[C@@H](CCCCN)C(=O)N[C@@H](CO)C(=O)N[C@@H](C)C(=O)N[C@@H](CCCN=C(N)N)C(=O)N[C@@H](CCCCN)C(N)=O` (H-FG[dF]FTGARKSARK-NH2) the Emax (Mus musculus [5]) was -75, the pA2 (Mus musculus [6]) was “inactive” and the EC50 (Mus musculus [7]) was 2090 nM.
In the case of `C[C@H](NC(=O)CNC(=O)[C@@H](NC(=O)[C@H](Cc1ccccc1)NC(=O)CCCCNC(=O)[C@@H](N)Cc1ccccc1)[C@@H](C)O)C(=O)N[C@@H](CCCN=C(N)N)C(=O)N[C@@H](CCCCN)C(=O)N[C@@H](CO)C(=O)N[C@@H](C)C(=O)N[C@@H](CCCN=C(N)N)C(=O)N[C@@H](CCCCN)C(N)=O` (H-F[Ava]FTGARKSARK-NH2), the “Log EC50” value (Mus musculus [8]) is reported as “inactive”, the Emax (Mus musculus [9]) is reported as “inactive” and the pA2 (Mus musculus [6]) is reported as “inactive”.
For `C[C@H](NC(=O)CNC(=O)[C@@H](NC(=O)[C@H](Cc1ccccc1)NC(=O)CCCNC(=O)[C@@H](N)Cc1ccccc1)[C@@H](C)O)C(=O)N[C@@H](CCCN=C(N)N)C(=O)N[C@@H](CCCCN)C(=O)N[C@@H](CO)C(=O)N[C@@H](C)C(=O)N[C@@H](CCCN=C(N)N)C(=O)N[C@@H](CCCCN)C(N)=O` (H-F[GABA]FTGARKSARK-NH2), the “Log EC50” value (Mus musculus [8]) was “inactive”, the Emax (Mus musculus [9]) was “inactive” and the pA2 (Mus musculus [6]) was “inactive”.
In the case of `C[C@H](NC(=O)CNC(=O)[C@@H](NC(=O)[C@H](Cc1ccccc1)NC(=O)CCNC(=O)[C@@H](N)Cc1ccccc1)[C@@H](C)O)C(=O)N[C@@H](CCCN=C(N)N)C(=O)N[C@@H](CCCCN)C(=O)N[C@@H](CO)C(=O)N[C@@H](C)C(=O)N[C@@H](CCCN=C(N)N)C(=O)N[C@@H](CCCCN)C(N)=O` (H-F[βAla]FTGARKSARK-NH2), the “Log EC50” value (Mus musculus [8]) is reported as “inactive”, the Emax (Mus musculus [9]) is reported as “inactive” and the pA2 (Mus musculus [6]) is reported as “inactive”.
In the case of `C[C@H](NC(=O)CNC(=O)[C@@H](NC(=O)[C@H](Cc1ccccc1)NC(=O)CNC(=O)CNC[C@@H](N)Cc1ccccc1)[C@@H](C)O)C(=O)N[C@@H](CCCN=C(N)N)C(=O)N[C@@H](CCCCN)C(=O)N[C@@H](CO)C(=O)N[C@@H](C)C(=O)N[C@@H](CCCN=C(N)N)C(=O)N[C@@H](CCCCN)C(N)=O` (H-[X1]GFTGARKSARK-NH2), the “Log EC50” value (Mus musculus [8]) is reported as “inactive”, the Emax (Mus musculus [9]) is reported as “inactive” and the Kb (Mus musculus [10]) is reported as 178 nM.
Compound `CC(NC(=O)CNC(=O)[C@@H](NC(=O)[C@H](Cc1ccccc1)NC(=O)CNC(=O)C(C)NC(=O)[C@@H](N)Cc1ccccc1)[C@@H](C)O)C(=O)N[C@@H](CCCN=C(N)N)C(=O)N[C@@H](CCCCN)C(=O)N[C@@H](CO)C(=O)NC(C)C(=O)N[C@@H](CCCN=C(N)N)C(=O)N[C@@H](CCCCN)C(N)=O` (stereo in doubt) has an Emax (Mus musculus [1]) of -81 and an EC50 (Mus musculus [7]) of 1000 nM.
With `C[C@H](NC(=O)CNC(=O)[C@@H](NC(=O)C(Cc1ccccc1)NC(=O)CNC(=O)CNC[C@H](N)Cc1ccccc1)[C@@H](C)O)C(=O)N[C@@H](CCCN=C(N)N)C(=O)N[C@@H](CCCCN)C(=O)N[C@@H](CO)C(=O)N[C@@H](C)C(=O)N[C@@H](CCCN=C(N)N)C(=O)N[C@@H](CCCCN)C(N)=O` (stereo in doubt) the “Log EC50” value (Mus musculus [8]) was “inactive”, the Emax (Mus musculus [9]) was “inactive” and the pA2 (Mus musculus [6]) was “inactive”.
In the case of `CC(C)C[C@H](NC(=O)[C@H](CCCCN)NC(=O)[C@H](CCCNC(=N)N)NC(=O)[C@H](C)NC(=O)[C@H](CO)NC(=O)[C@H](CCCCN)NC(=O)[C@H](CCCNC(=N)N)NC(=O)[C@H](C)NC(=O)CNC(=O)[C@@H](NC(=O)[C@H](Cc1ccccc1)NC(=O)CNC(=O)CNC(=O)[C@@H](N)Cc1ccccc1)[C@@H](C)O)C(=O)N[C@@H](C)C(=O)N[C@@H](CC(N)=O)C(=O)N[C@@H](CCC(N)=O)C(=O)O` [NOCICEPTIN], the Emax (Mus musculus [1]) is reported as -83.
For H-FFTGARKSARK-NH2, the “Log EC50” value (Mus musculus [8]) was “inactive”, the Emax (Mus musculus [9]) was “inactive” and the pA2 (Mus musculus [6]) was “inactive”.
In the case of H-FGFFTGARKSARK-NH2, the “Log EC50” value (Mus musculus [8]) is reported as “inactive”, the Emax (Mus musculus [9]) is reported as “inactive” and the pA2 (Mus musculus [6]) is reported as “inactive”.
In the case of H-FGGGFTGARKSARK-NH2, the pA2 (Mus musculus [6]) is reported as “inactive”, the Emax (Mus musculus [1]) is reported as -73 and the EC50 (Mus musculus [7]) is reported as 3240 nM.
With H-FPFTGARKSARK-NH2 the “Log EC50” value (Mus musculus [8]) was “inactive”, the Emax (Mus musculus [9]) was “inactive” and the pA2 (Mus musculus [6]) was “inactive”.
